This note sets out measurements from ChEMBL document CHEMBL1926577, “Novel 1,3,4-heterodiazole analogues: synthesis and in-vitro antitumor activity” (2012).

The source made the active and inactive calls. The rule behind the calls is not given here.

Holding throughout (type): functional
Assay [1] concerns IGROV-1. Kind of assay: Growth inhibition of human IGROV1 cells at 10 uM after 48 hrs by coulter counter method. An outline of the steps: (§1)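 NCI 60-cell-line panel, single dose. Compound dissolved first in DMSO, then diluted in phosphate-buffered saline so that every final dilution held under 1% DMSO. Duplicate wells received cells at 6 × 10⁴ cells/ml. Controls held PBS/DMSO at the same dilution. Plates were incubated 48 h at 37 °C under 5% CO₂. Cells were then diluted 10-fold in saline and counted on a Coulter counter, with counts corrected for the dilution. Results are given as percent growth inhibition.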

Assay [2] relates to BT-549. Nature of the assay: Growth inhibition of human BT549 cells at 10 uM after 48 hrs by coulter counter method. The conditions noted are these: BT-549, 48 h, read-out: GI. In short, it runs like this: as §1
Assay [3] relates to SR. Nature of the assay: Growth inhibition of human SR cells at 10 uM after 48 hrs by coulter counter method. The settings on record: read-out: GI. In short, it runs like this: as §1
The subject of assay [4] is LOX IMVI. Kind of assay: Growth inhibition of human LOXIMVI cells at 10 uM after 48 hrs by coulter counter method. In short, it runs like this: as §1
Assay [5] has as its system Melanoma cell. Kind of assay: Growth inhibition of human Melanoma cells after 48 hrs by coulter counter method. An outline of the steps:
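NCI 60-line panel cells. Compound is dissolved in DMSO and diluted in phosphate-buffered saline, with final DMSO below 1%. It is added in duplicate wells to cultures at 6 × 10⁴ cells/ml and held at 37 °C, 5% CO₂, humidified, for 48 h. Cells are diluted 10-fold in saline, counted by Coulter counter and dilution-corrected. Vehicle controls contain PBS plus DMSO.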

Assay [6] has as its system RPMI-8226. Nature of the assay: Growth inhibition of human RPMI8226 cells at 10 uM after 48 hrs by coulter counter method. The conditions noted are these: RPMI-8226, 48 h, read-out: GI. An outline of the steps: as §1
Assay [7] relates to PC-3. Nature of the assay: Growth inhibition of human PC3 cells at 10 uM after 48 hrs by coulter counter method. The conditions noted are these: PC-3, 48 h, read-out: GI. In short, it runs like this: as §1
The test system of assay [8] is HL-60(TB). Kind of assay: Growth inhibition of human HL-60(TB) cells at 10 uM after 48 hrs by coulter counter method. The conditions noted are these: HL-60, 48 h, read-out: GI. In short, it runs like this:
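Single-dose screen on the NCI 60-line panel (leukemia subpanel). Compound is dissolved in DMSO and diluted in PBS, with final DMSO below 1%. Duplicate wells hold 6 × 10⁴ cells/ml at 37 °C, 5% CO₂, for 48 h. Cells are counted by Coulter counter after 10-fold saline dilution. Read-out is percent growth versus PBS/DMSO controls, expressed as % growth inhibition.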

Assay [9] relates to UO-31. Kind of assay: Growth inhibition of human UO31 cells at 10 uM after 48 hrs by coulter counter method. In short, it runs like this: as §1
Assay [10] has as its system TK-10. Kind of assay: Growth inhibition of human TK10 cells at 10 uM after 48 hrs by coulter counter method. The settings on record: TK-10, 48 h, read-out: GI. In short, it runs like this:
as §1

For assay [11], the system named is OVCAR-8. Nature of the assay: Growth inhibition of human OVCAR8 cells at 10 uM after 48 hrs by coulter counter method. The conditions noted are these: OVCAR-8, 48 h, read-out: GI. An outline of the steps: as §1
For assay [12], the system named is U-251. Nature of the assay: Growth inhibition of human U251 cells at 10 uM after 48 hrs by coulter counter method. The conditions noted are these: U-251, 48 h, read-out: GI. An outline of the steps:
as §1

Assay [13] concerns M14. Nature of the assay: Growth inhibition of human M14 cells at 10 uM after 48 hrs by coulter counter method. The settings on record: M14, 48 h, read-out: GI. In short, it runs like this:
as §1

Assay [14] has as its system CAKI-1. Nature of the assay: Growth inhibition of human Caki1 cells at 10 uM after 48 hrs by coulter counter method. In short, it runs like this: as §1
For assay [15], the system named is NCI/ADR-RES. Kind of assay: Growth inhibition of human NCI/ADR-RES cells at 10 uM after 48 hrs by coulter counter method. The conditions noted are these: read-out: GI. An outline of the steps: as §1
Assay [16] relates to NCI-H522. Kind of assay: Growth inhibition of human NCI-H522 cells at 10 uM after 48 hrs by coulter counter method. The settings on record: NCI-H522, 48 h, read-out: GI. An outline of the steps: as §1

On to `O=C1CN2N=C(c3ccccc3)SC2=N1`, for which the “growth inhibition (GI)” value in assay [1], in [4], in assay [9] and in assay [14] was “Active” throughout. For the same compound, the inhibition of growth at 10 µM came out at 53.4% in assay [2]; 36.3% in assay [3]; 72.2% in assay [6]; 30.1% in assay [7]; 21% in assay [8]; 25.4% in [10]. Moreover, the inhibition of growth at 10 µM in assay [11] turned out to be 35.3%; in assay [12] it was 58.3%; in assay [13], 30.2%; in [15], 17.9%; in assay [16], 46.5%. Besides, the 50% growth inhibitory concentration (GI50) (usually the concentration at which growth is held to half of that of the control) in assay [5] came out at 8 µM. In addition, in [5], the LC50 (in general, the concentration that kills 50% of the test population) came to 51.4 µM. The concentration for total growth inhibition (TGI) (usually the concentration giving total growth inhibition) in assay [5] was 20.1 µM.
